Columns and labels:
[1] = biological target: T1, Delta-type opioid receptor (Rattus norvegicus, UniProt P33533); assay: Binding affinity for Opioid receptor delta 1 by the inhibition of binding of [3H]DADAL in rat brain membranes.; format: cell membranes
Procedure, shortened: (§1)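 Rat brain membranes labelled with [³H]DADLE at 1.7-2.5 nM. Incubation 3-4 h at 25 °C in Tris-HCl pH 7.4 with 100 mM choline chloride, 3 mM MnCl₂, protease inhibitor cocktail and 100 nM DAMGO to block μ sites. Nonspecific binding defined with 20 μM levallorphan. Nine test concentrations, run twice. IC50 reported.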

Cavia porcellus = species: Cavia porcellus; assay: Binding affinity ratio of kappa opioid receptor (guinea pig brain membranes) with respect to delta opioid receptor( rat brain membranes); format: cell membranes; details: Membrane
Procedure, shortened: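 Ratio of IC50 from [³H]U69,593 binding to μ/δ-depleted guinea pig brain membranes over IC50 from [³H]DADLE binding to rat brain membranes (μ sites blocked with 100 nM DAMGO). Both assays run at 25 °C in Tris-HCl pH 7.4, nine concentrations, run twice.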

[2] = biological target: Opioid receptors; mu & delta (Rattus norvegicus) (UniProt P33533+P33535); assay: Binding affinity ratio on mu opioid receptor( rat brain membranes) with respect to delta opioid receptor (rat brain membranes)
Chain of Opioid receptors; mu & delta (Rattus norvegicus) (P33533 whole entry, looked up): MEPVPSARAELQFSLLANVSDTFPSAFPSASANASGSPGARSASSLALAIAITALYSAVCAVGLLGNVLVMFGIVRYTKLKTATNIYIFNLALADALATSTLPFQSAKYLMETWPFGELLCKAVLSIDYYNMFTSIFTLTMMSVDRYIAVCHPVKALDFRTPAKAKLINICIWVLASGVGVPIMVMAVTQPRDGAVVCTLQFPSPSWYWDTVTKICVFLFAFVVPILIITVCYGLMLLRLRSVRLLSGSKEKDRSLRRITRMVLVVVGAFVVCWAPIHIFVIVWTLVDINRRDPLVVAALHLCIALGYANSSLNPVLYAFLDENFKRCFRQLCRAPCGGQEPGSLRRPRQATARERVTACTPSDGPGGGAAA
Chain of Opioid receptors; mu & delta (Rattus norvegicus) (P33535 whole entry, looked up): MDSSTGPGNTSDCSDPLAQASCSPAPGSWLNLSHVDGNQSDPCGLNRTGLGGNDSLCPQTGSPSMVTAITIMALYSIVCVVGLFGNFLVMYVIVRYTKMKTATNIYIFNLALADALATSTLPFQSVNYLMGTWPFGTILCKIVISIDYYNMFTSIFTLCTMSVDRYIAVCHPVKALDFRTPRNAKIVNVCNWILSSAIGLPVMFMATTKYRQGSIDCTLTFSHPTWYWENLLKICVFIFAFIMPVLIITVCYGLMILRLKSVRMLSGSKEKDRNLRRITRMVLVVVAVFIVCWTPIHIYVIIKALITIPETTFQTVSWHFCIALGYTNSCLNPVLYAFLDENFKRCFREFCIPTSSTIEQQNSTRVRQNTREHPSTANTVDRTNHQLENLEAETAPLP
Procedure, shortened: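 Ratio of IC50 from [³H]DAMGO binding to rat brain membranes over IC50 from [³H]DADLE binding to rat brain membranes (μ sites blocked with 100 nM DAMGO). Both assays run at 25 °C in Tris-HCl pH 7.4, nine concentrations, run twice.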

Mu-type opioid receptor [3] = biological target: Mu-type opioid receptor (Rattus norvegicus, UniProt P33535); assay: Binding affinity for Opioid receptor mu 1 by the inhibition of binding of [3H]DAMGO in rat brain membranes.; format: cell membranes
Chain of Mu-type opioid receptor (Rattus norvegicus, UniProt P33535) (P33535 whole entry): as the sequence (P33535 whole entry, looked up) above
Procedure, shortened: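 Rat brain membranes with [³H]DAMGO at 1-3 nM, incubated 4 h at 25 °C in 50 mM Tris-HCl pH 7.4 plus protease inhibitor cocktail. Nonspecific binding measured with 20 μM levallorphan. Radioligand displaced by nine drug concentrations, in two runs. Drugs diluted in 10 mM Tris-HCl pH 7.4 containing 1 mg/mL BSA. IC50 reported.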

[4] = biological target: Kappa-type opioid receptor (Cavia porcellus, UniProt P41144); assay: Binding affinity for Opioid receptor kappa 1 by the inhibition of binding of [3H]U-69593 in guinea pig brain membranes.; format: cell membranes
Chain of Kappa-type opioid receptor (P41144 whole entry): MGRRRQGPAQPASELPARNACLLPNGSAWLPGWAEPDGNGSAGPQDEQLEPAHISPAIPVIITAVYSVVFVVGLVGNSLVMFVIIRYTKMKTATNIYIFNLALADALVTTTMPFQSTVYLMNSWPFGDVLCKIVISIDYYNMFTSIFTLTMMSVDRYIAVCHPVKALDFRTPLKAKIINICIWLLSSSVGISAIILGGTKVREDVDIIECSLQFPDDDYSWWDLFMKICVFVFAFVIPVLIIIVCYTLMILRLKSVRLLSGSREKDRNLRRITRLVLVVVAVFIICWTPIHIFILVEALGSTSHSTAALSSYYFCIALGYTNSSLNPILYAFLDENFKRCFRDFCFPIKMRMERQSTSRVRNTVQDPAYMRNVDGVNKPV
Procedure, shortened: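 Guinea pig brain membranes, first depleted of μ and δ sites by pretreatment with irreversible ligands BIT and FIT. Nonspecific binding from 1 μM U69,593. Nine concentrations, run twice. IC50 reported.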

[5] = biological target: Opioid receptors; mu & delta (Homo sapiens) (UniProt P41143+P35372); assay: Relative binding affinity to mu and delta opioid receptors; format: protein assay
Chain of Opioid receptors; mu & delta (Homo sapiens) (P35372 whole entry, looked up): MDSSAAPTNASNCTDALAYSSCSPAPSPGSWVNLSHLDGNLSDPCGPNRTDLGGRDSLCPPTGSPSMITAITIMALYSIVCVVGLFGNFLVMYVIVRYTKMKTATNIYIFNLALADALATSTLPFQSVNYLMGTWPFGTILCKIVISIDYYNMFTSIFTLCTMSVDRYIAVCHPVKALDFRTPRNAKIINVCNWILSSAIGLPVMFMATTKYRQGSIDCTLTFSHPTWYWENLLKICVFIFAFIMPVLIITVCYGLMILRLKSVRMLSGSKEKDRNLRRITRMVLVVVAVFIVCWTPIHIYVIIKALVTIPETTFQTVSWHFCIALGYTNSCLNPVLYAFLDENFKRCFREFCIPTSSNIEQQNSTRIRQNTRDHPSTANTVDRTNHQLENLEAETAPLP
Chain of Opioid receptors; mu & delta (Homo sapiens) (P41143 whole entry, looked up): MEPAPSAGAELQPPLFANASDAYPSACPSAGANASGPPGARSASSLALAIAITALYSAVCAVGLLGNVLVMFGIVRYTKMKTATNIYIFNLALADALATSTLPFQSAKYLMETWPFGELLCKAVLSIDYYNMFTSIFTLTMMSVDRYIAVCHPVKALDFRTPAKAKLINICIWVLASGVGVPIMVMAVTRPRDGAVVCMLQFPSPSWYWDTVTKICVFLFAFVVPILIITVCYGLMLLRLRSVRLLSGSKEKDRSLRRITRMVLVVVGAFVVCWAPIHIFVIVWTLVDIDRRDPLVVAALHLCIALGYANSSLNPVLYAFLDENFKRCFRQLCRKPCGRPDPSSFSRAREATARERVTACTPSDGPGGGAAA

Mu-type opioid receptor [6] = biological target: Mu-type opioid receptor (Homo sapiens, UniProt P35372); assay: Binding affinity for micro receptors by the inhibition of binding of [3H]DAMGO to Opioid receptor mu 1 in human cloned receptors.
Chain of Mu-type opioid receptor (Homo sapiens, UniProt P35372) (P35372 whole entry): as the sequence (P35372 whole entry, looked up) above
Procedure, shortened: (§2)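 Crude membranes from B82 mouse fibroblasts stably expressing human μ receptor, with 1.0 nM [³H]DAMGO. Samples incubated 3 h at 25 °C; nonspecific binding from 10 μM naltrexone; 10 inhibitor concentrations, with totals in duplicate. Filtered on PEI-treated glass-fiber filters, washed with cold saline, scintillation counted. IC50 by nonlinear regression.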

[7] = biological target: Delta-type opioid receptor (Homo sapiens, UniProt P41143); assay: Binding affinity for Opioid receptor delta 1 by the inhibition of binding of [3H]-p-DPDPE human cloned receptors.
Chain of Delta-type opioid receptor (Homo sapiens, UniProt P41143) (P41143 whole entry): as the sequence (P41143 whole entry, looked up) above
Procedure, shortened: as §2, with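 “from CHO cells” for “from B82 mouse fibroblasts”, “human δ” for “human μ”, “with 0.75” for “with 1.0”, “nM [³H]-p-Cl-DPDPE.” for “nM [³H]DAMGO.”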

[8] = biological target: T1, Delta-type opioid receptor; assay: Binding affinity for Opioid receptor delta 1 as inhibition of [3H]DADAL binding to rat brain membranes; format: cell membranes, Membrane; procedure, shortened: as §1

T1 sequence (P33533 whole entry): as the sequence (P33533 whole entry, looked up) above

Row | Structure (SMILES) | IC50 [1] [nM] | Ratio (Cavia porcellus) | Ratio [2] | IC50 (Mu-type opioid receptor [3]) [nM] | IC50 [4] [nM] | Mu/delta ratio [5] | IC50 (Mu-type opioid receptor [6]) [nM] | IC50 [7] [nM] | IC50 [8] [nM]
1 | C=CCN1C[C@H](C)N([C@H](c2ccc(C(N)=O)cc2)c2cccc(OC)c2)C[C@H]1C | 451 | > 5.5 | > 5.5 | > 2500 | > 2500 | – | – | – | –
2 | C=CCN1C[C@H](C)N([C@@H](c2ccc(C(=O)N(C)C)cc2)c2cccc(OC)c2)C[C@H]1C | 234 | > 11 | > 11 | > 2500 | > 2500 | – | – | – | –
3 | C=CCN1C[C@H](C)N([C@H](c2ccc(C(=O)N(CCC)CCC)cc2)c2cccc(OC)c2)C[C@H]1C | 13.1 | > 763 | 305 | 3990 | > 10000 | 811 | 6080 | 7.5 | –
4 | C=CCN1C[C@H](C)N([C@H](c2ccc(C(=O)N(CCCC)CCCC)cc2)c2cccc(OC)c2)C[C@H]1C | 34.5 | > 71 | > 71 | > 2500 | > 2500 | – | – | – | –
5 | C=CCN1C[C@H](C)N([C@H](c2ccc(C(=O)N3CCCC3)cc2)c2cccc(OC)c2)C[C@H]1C | 18.1 | > 552 | > 138 | > 2500 | > 10000 | 233 | 6190 | 26.6 | –
6 | C=CCN1C[C@H](C)N([C@@H](c2ccc(C(=O)N(CCC)CCC)cc2)c2cccc(OC)c2)C[C@H]1C | 153 | > 65 | 28 | 4340 | > 10000 | – | – | – | –
7 | C=CCN1C[C@H](C)N([C@H](c2ccc(C(=O)N(C)C)cc2)c2cccc(OC)c2)C[C@H]1C | 4.8 | > 2080 | 679 | 3260 | > 10000 | 540 | 9720 | 18 | –
8 | C=CCN1C[C@H](C)N([C@@H](c2ccc(C(=O)N3CCCCC3)cc2)c2cccc(OC)c2)C[C@H]1C | 450 | > 22 | > 5.5 | > 2500 | > 10000 | – | – | – | –
9 | C=CCN1C[C@H](C)N([C@H](c2ccc(C(=O)N(CC)CC)cc2)c2cccc(OC)c2)C[C@H]1C [SNC-80] | – | – | – | – | 7070 | – | – | – | –
10 | C=CCN1C[C@H](C)N([C@H](c2ccc(C(=O)NC(CC)CC)cc2)c2cccc(OC)c2)C[C@H]1C | 176 | > 14 | > 14 | > 2500 | > 2500 | – | – | – | –
11 | C=CCN1C[C@H](C)N([C@H](c2ccc(C(=O)N3CCCCC3)cc2)c2cccc(OC)c2)C[C@H]1C | 14.6 | > 684 | > 171 | > 2500 | > 10000 | 158 | 6000 | 38 | –
12 | C=CCN1C[C@H](C)N([C@@H](c2ccc(C(=O)N(CCCC)CCCC)cc2)c2cccc(OC)c2)C[C@H]1C | 129 | > 5.5 | > 5.5 | > 2500 | > 2500 | – | – | – | –
13 | C=CCN1C[C@H](C)N([C@H](c2ccc(C(=O)N3CCCCCC3)cc2)c2cccc(OC)c2)C[C@H]1C | 8.2 | > 1220 | > 305 | > 2500 | > 10000 | 344 | 4470 | 13 | –
14 | C=CCN1C[C@H](C)N([C@H](c2ccc(C(=O)N(CC)CCCC)cc2)c2cccc(OC)c2)C[C@H]1C | 6.6 | > 1520 | 286 | 1890 | > 10000 | 327 | 3340 | 10.2 | –
15 | C=CCN1C[C@H](C)N([C@@H](c2ccc(C(=O)N3CCCC3)cc2)c2cccc(OC)c2)C[C@H]1C | 265 | > 38 | > 9.4 | > 2500 | > 10000 | – | – | – | –
16 | C=CCN1C[C@H](C)N([C@H](c2ccc(C(=O)NCC)cc2)c2cccc(OC)c2)C[C@H]1C | – | 2.3 | 1.6 | 242 | 345 | – | – | – | 150
17 | C=CCN1C[C@H](C)N([C@@H](c2ccc(C(=O)N(C(C)C)C(C)C)cc2)c2cccc(OC)c2)C[C@H]1C | 344 | > 7.3 | > 7.3 | > 2500 | > 2500 | – | – | – | –
18 | C=CCN1C[C@H](C)N([C@@H](c2ccc(C(N)=O)cc2)c2cccc(OC)c2)C[C@H]1C | 389 | > 6.4 | > 6.4 | > 2500 | > 2500 | – | – | – | –
19 | C=CCN1C[C@H](C)N([C@H](c2ccc(C(=O)N(C(C)C)C(C)C)cc2)c2cccc(OC)c2)C[C@H]1C | 7.1 | > 352 | > 352 | > 2500 | > 2500 | 1370 | 6840 | 5 | –
20 | C=CCN1C[C@H](C)N([C@H](c2ccc(C(=O)N(C)CC)cc2)c2cccc(OC)c2)C[C@H]1C | 4.2 | > 2380 | 1760 | 7370 | > 10000 | 1510 | 12100 | 8 | –
21 | C=CCN1C[C@H](C)N([C@@H](c2ccc(C(=O)NCC)cc2)c2cccc(OC)c2)C[C@H]1C | 34.4 | 48 | 4.9 | 169 | 1630 | – | – | – | –
22 | C=CCN1C[C@H](C)N([C@@H](c2ccc(C(=O)N(CC)CCCC)cc2)c2cccc(OC)c2)C[C@H]1C | 151 | > 66 | 39 | 5880 | > 10000 | – | – | – | –
23 | C=CCN1C[C@H](C)N([C@@H](c2ccc(C(=O)N3CCCCCC3)cc2)c2cccc(OC)c2)C[C@H]1C | 124 | > 81 | > 20 | > 2500 | > 2500 | – | – | – | –
24 | C=CCN1C[C@H](C)N([C@H](c2ccc(C(=O)NC(C)(C)C)cc2)c2cccc(OC)c2)C[C@H]1C | 281 | > 8.9 | > 8.9 | > 2500 | > 2500 | – | – | – | –
25 | C=CCN1C[C@H](C)N([C@@H](c2ccc(C(=O)N(C)CC)cc2)c2cccc(OC)c2)C[C@H]1C | 60.6 | > 41 | > 41 | > 2500 | > 2500 | – | – | – | –
